Only some compounds are listed: those with a hit (about 1.6% of all), similar ones and a draw of the others.
NR2E3 ag-1: activates human photoreceptor nuclear receptor NR2E3 | GST-NR2E3/biotin-RetCOR TR-FRET, 1536-well | inhibition of corepressor binding, % at 4.78 µM | 0.12% of 320,000 active;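 active = percent inhibition above the cutoff of mean plus 3 SD of all tested compounds, set per screening campaign, cut at about 20% in these data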;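 note: 0% = DMSO wells and 100% = biotin wells as full block of FRET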
Target sequence (Q9Y5X4 whole entry, looked up): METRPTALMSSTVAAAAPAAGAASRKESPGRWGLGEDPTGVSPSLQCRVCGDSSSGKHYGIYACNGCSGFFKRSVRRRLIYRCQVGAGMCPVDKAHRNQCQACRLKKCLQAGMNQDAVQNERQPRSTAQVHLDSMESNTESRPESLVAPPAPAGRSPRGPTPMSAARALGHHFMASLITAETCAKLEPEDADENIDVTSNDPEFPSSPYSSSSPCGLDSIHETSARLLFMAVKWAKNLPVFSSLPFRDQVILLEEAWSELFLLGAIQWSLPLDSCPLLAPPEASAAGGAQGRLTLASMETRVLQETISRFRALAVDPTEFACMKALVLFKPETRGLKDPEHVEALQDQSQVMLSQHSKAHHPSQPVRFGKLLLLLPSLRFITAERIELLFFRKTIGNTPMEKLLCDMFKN
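Material: NR2E3–RetCOR corepressor complex / Incubation: Compound–protein incubation for 5 h at 4 °C / Dosing: compound at 4.8 µM, single dose / Detection: time-resolved FRET / Benchmarks: high control biotin, low control 0.6% DMSO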
PKA-R1A act: activates the PKA-R1A holoenzyme complex; P00514+P68181; PKA-R1A dissociation, Cy5-IP20 fluorescence polarization; scaled: DMSO 0%, 113 µM cGMP 100%; 0.083% of 340,000 active; activation, % at 11.4 µM;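 active = percent activation above the mean of all tested compounds plus 3 SD, cut at about 19% in these data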;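 note: higher means more PKAc released from R1A so a rise in polarization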
PKA-R2B activ: activates the human PKA-R2B holoenzyme complex; PKA-R2B holoenzyme dissociation, Cy5-IP20 fluorescence polarization; R2B truncated from residue 108, S112A mutant; 0% DMSO only, 100% 113 µM cGMP; 0.079% of 340,000 active; P22694+P31323; activation, % at 11.4 µM;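 active = activation above a cutoff set at the mean over all compounds plus 3 SD, cut at about 18% in these data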;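 note: higher means more holoenzyme dissociation and a rise in polarization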
NR2E3 ag-2: activates human NR2E3 receptor. 0.35% of 360,000 active. AID 602229. inhibition of corepressor binding, % at 3.98 µM. Q9Y5X4. CHO-S Gal4-NCOR/VP16-NR2E3 two-hybrid, luciferase;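 active = inhibition above the mean of all tested compounds plus 3 SD, cut at about 70% in these data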;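 note: 0% = DMSO with NR2E3 transfected cells and 100% = cells lacking NR2E3 construct; higher means lower luciferase signal from less NR2E3 corepressor binding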
NR1D1 modulator: modulators of human Rev-erb alpha DNA binding; P20393; Rev-erbα–FITC-DNA binding, fluorescence polarization, 90 min; activity, % at 10 µM; 0.79% of 370,000 active; AID 1259318;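 active = activity above about 14%, limit read from the data; passing the limit was not always enough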;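 note: 0% = DMSO wells with 35 nM protein and 100% = DMSO wells with 750 nM protein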
PG9 Ab binder: PG9 antibody binding by small molecule. TR-FRET gp120-PG9 antibody binding. inhibition, % at 6.7 µM. 0.43% of 360,000 active; in the data active = inhibition above about 8.5%
NR2E3 ag confirm: NR2E3 agonism confirmed in two-hybrid assay; shares compounds with NR2E3 ag-2; CHO-S mammalian two-hybrid NR2E3-NCOR, luciferase luminescence; inhibition, % at 3.98 µM; 51% of 2,300 active;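 active = average inhibition above a cutoff equal to the mean inhibition of all tested compounds plus one SD, cut at about 70% in these data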;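 note: 0% = DMSO in NR2E3 cells and 100% = DMSO in cells lacking NR2E3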
GAL4-VP16 luc: reduces GAL4-VP16 reporter signal in NR2E3 counterscreen; shares compounds with NR2E3 ag-2; CHO-S GAL4-VP16 luciferase reporter, luminescence; inhibition, % at 3.98 µM; 29% of 2,300 active;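 active = mean inhibition above a cutoff equal to the average over all tested compounds plus one standard deviation, cut at about 70% in these data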;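 note: luciferase from a UAS reporter driven by GAL4-VP16 transactivation; 0% = DMSO with VP16-transfected cells and 100% = DMSO with cells lacking VP16; higher means less reporter light so more repression of VP16 activity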
An asterisk follows results filed as active; / = no result given.

SMILES	NR2E3 ag-1	PKA-R1A act	PKA-R2B activ	NR2E3 ag-2	NR1D1 modulator	PG9 Ab binder	NR2E3 ag confirm	GAL4-VP16 luc
Clc1ccc(-c2ccc(-c3nn4c(-c5ccco5)nnc4s3)o2)cc1	2	-12	10	4	-12	0	/	/
O=C(c1cc(COc2ccc3ncccc3c2)on1)N1CCC[C@H]1CO	4	-8	3	81*	-2	-2	38	51
COc1ccc(S[C@]2(C(=O)N3CCN(c4ncccn4)CC3)CC(=O)N(C(=O)c3ccccc3)[C@@H]2c2ccc(OC)cc2)cc1	/	/	/	/	6	/	/	/
CC(=O)OC1c2ccccc2C(=O)N1Cc1ccccc1 (configuration not stated)	-2	-9	8	75*	1	1	-1	3
CC(=NNC(=S)N1CCN(c2ccccn2)CC1)c1nccs1	/	0	-2	90*	/	/	42	46
Cc1cccc(C)c1OCc1cc(C(=O)N2CCC(c3ccncc3)CC2)no1	0	6	6	86*	0	2	88*	53
COc1cnc(-c2ccccn2)nc1Sc1c(Cl)cccc1Cl	1	-6	-2	91*	12	-3	24	3
Cc1ccc(CN2CC(C(=O)Nc3ncc(C)s3)CC2=O)cc1 (configuration not stated)	/	0	-9	83*	4	1	83*	17
O=C(CCN1C(=O)/C(=C/c2ccc3c(c2)OCO3)SC1=S)Nc1cccc(C(=O)O)c1	4	-2	2	8	-3	-1	/	/
COc1ccc2[nH]c3c(NCc4ccco4)ncnc3c2c1	0	/	/	/	/	/	/	/
COC(=O)c1cn(-c2ccc3c(c2)[C@@]2(CC(=O)N(C)C2c2ccccc2)C(=O)N3CC(C)C)nn1 (some centres not stated)	/	/	/	/	3	/	/	/
COc1cccc(OC)c1CNC(=O)CCSCc1ccccc1F	-3	-9	-6	-19	0	0	/	/
CCCc1ccc(S(=O)(=O)N2CCN(C(C)C(=O)NCc3ccc(OC)cc3)CC2)cc1 (configuration not stated)	1	-7	6	49	-5	-1	27	32
CCOC(=O)N1CCN(C(=O)COc2ccc3c(c2)C(=O)CC(C)(C)O3)CC1	-2	2	1	-4	9	1	/	/
CC(C)C[C@H]1COc2cccc(N3CCSCC3)c2S(=O)(=O)N1C	/	/	/	/	6	/	/	/
COCC(=O)N1CCC(C(=O)NC2CCCc3ccccc32)CC1 (configuration not stated)	/	/	/	/	8	/	/	/
CCSc1nsc(NC(=O)Nc2cccc(F)c2)n1	3	-10	-7	93*	-7	-2	99*	84*
CC(C)(C)S(=O)(=O)c1cnc(-c2cnccn2)nc1N	2	/	/	-7	-6	0	/	/
Cc1cccc(CSC(Nc2ccc(F)cc2)=C(C#N)C#N)c1	0	-11	-5	97*	6	-1	98*	93*
O=C(Oc1ccnc2cc(Cl)ccc12)N1CCCCCC1	-4	-2	7	60	0	1	35	32
O=S(=O)(Cc1cc(Sc2ccc(Cl)cc2)nc(-c2ccccc2)n1)c1ccccc1	3	-4	-8	-24	7	2	/	/
Clc1ccc(OCc2nc(-c3ccccn3)no2)c(Br)c1	1	2	-8	-186	-5	-1	/	/
O=S(=O)(Nc1cccnc1)c1ccccc1	2	5	6	-24	-1	0	/	/
Cc1ccc(S(=O)(=O)Nc2nc3ccccc3nc2NCc2ccco2)cc1C	0	-6	-3	49	-2	0	22	21
Cc1cccc(Nc2nc(N3CCOCC3)nc(N3CCOCC3)n2)c1	2	0	4	57	2	1	56	29
SMILES	NR2E3 ag-1	PKA-R1A act	PKA-R2B activ	NR2E3 ag-2	NR1D1 modulator	PG9 Ab binder	NR2E3 ag confirm	GAL4-VP16 luc
CC(C)c1ccc(C(C)NC(=S)NC2CCCCC2)cc1 (configuration not stated)	/	-6	10	50	2	-1	11	16
Cc1ccc2ccc3ccc(C)nc3c2n1	3	-8	0	92*	-1	0	40	28
Cc1ccc(C(=O)OCC(=O)c2ccccc2)cc1	0	1	0	-141	-8	-2	/	/
COc1cc(C2CC(=O)c3c([nH]c(C(=O)OCCOC(C)C)c3C)C2)cc(OC)c1OC (configuration not stated)	3	-8	5	53	-2	-2	53	56
Clc1ccc2c(NCc3ccco3)ncnc2c1	1	14	0	54	-2	-2	45	43
COc1ccc(Cl)cc1Cn1c(C)c(C(=O)NCc2cccc([N+](=O)[O-])c2)sc1=O	/	/	/	54	-1	0	24	5
CN(CC(=O)Nc1cccc(F)c1)C(=O)CCN1C(=O)C2CC=CCC2C1=O (configuration not stated)	-1	4	3	96*	4	0	4	-11
O=C1C=CC(O)(c2cc(=O)c3c(O)cc(O)cc3o2)C=C1	2	-15	-3	48	-2	0	-54	-40
Cc1sc2ncnc(N3CCN(CCOc4ccc(Cl)cc4)CC3)c2c1C	1	-2	-4	99*	2	-2	95*	86*
COC1=C[C@H](C(=O)NCCOC(C)=O)[C@H](C)[C@@H](c2ccccc2)CC1=O	/	/	/	/	2	/	/	/
CCOC(=O)C1=C[C@@H](C2CCCCC2)N(S(=O)(=O)c2ccc([N+](=O)[O-])cc2)[C@H]1c1ccccc1	/	/	/	74*	2	-4	52	43
COC(=O)c1cc(-c2cccc(OC(F)(F)F)c2)c(=O)n2c1CCC2	/	/	/	/	4	/	/	/
Cc1cccc(-n2ncc3c(N(C)C4CCCCC4)ncnc32)c1	-1	1	-7	73*	-2	-1	46	44
O=C(O)[C@H]1O[C@H](O)[C@H](O)[C@@H](O)[C@@H]1O	/	/	/	/	-4	/	/	/
Cc1ccc(Nc2nc(N/N=C/c3c[nH]c4ccccc34)nc(N3CCOCC3)n2)cc1	0	-3	4	52	3	-2	51	20
O=C(CCCCN1CCCCC1)c1ccccc1	-1	-3	-8	-18	7	0	/	/

Source: PubChem (several laboratories)
